# Measurements pooled from the literature.
# Protocols differ between the studies behind these lines.
# pol: pol (Feline immunodeficiency virus, UniProt P16088)
# mreB: mreB (Escherichia coli, UniProt P0A9X4)
# Cnr2: Cannabinoid receptor 2 (Cnr2, Mus musculus, UniProt P47936)
SMILES,target,test,system,conditions,endpoint,result
CC[C@@H](C)COc1ccc([C@@H](CO)C(=O)N[C@H](C)c2ccccc2)cc1,"G protein-coupled receptor 88 (Homo sapiens, UniProt Q9GZN0)","cAMP, agonist, TR-FRET",,,EC50,3.09 µM
O=C(/C=C/c1cccc(S(=O)(=O)Nc2ccccc2)c1)NO,"Histone deacetylase 4 (HDAC4, Homo sapiens, UniProt P56524)",cell-free assay,,,Kd,> 30.2 µM
Cc1cc(/C=C/C#N)cc(C)c1Nc1ccnc(Nc2ccc(C#N)cc2)n1,pol,"binding, SPR",,,Kd,16 µM
CC(C)C[C@@H]1C(=O)N[C@H]([C@@H](C)O)C(=O)N[C@H](C)[C@@H](C)C(=O)O[C@@H](Cc2ccccc2)C(=O)N(C)[C@@H](C(C)C)C(=O)N2CCC[C@H]2C(=O)N(C)[C@H](Cc2ccccc2)C2=N[C@@H](CS2)C(=O)N[C@H](C)C2=N[C@@H](CS2)C(=O)N1C,"Procathepsin L (CTSL, Homo sapiens, UniProt P07711)","enzyme activity, inhibitor",,,IC50,21.3 µM
NC1CCCCc2c1[nH]c1ccc(Cl)c(Cl)c21 (stereo not shown),mreB,"ATPase activity, inhibitor, absorbance",,,IC50,25 µM
Cc1nonc1Cn1nnc2c(N3CC[C@H](O)C3)nc(C(C)(C)C)nc21,Cnr2,"ligand displacement, radioligand",,cell membranes,Ki,0.061 µM
C=CC(O)CO (stereo not shown),"Cytochrome P450 2E1 (Cyp2e1, Rattus norvegicus, UniProt P05182)","enzyme activity, inhibitor","Fischer 344 rat, liver microsomes",30 min,IC50,1000 µM
Cc1ccnc2c1NC(=O)c1cccnc1N2C1CC1,pol,"enzyme activity, inhibitor",,,IC50,1.4 µM
Cc1nc([C@@](C)(CC2CC2)NC(=O)c2cc(OCC(F)(F)F)c(C3CC3)cn2)no1,Cnr2,"ligand displacement, radioligand",,cell membranes,Ki,0.006 µM
CC(N)c1cc2cc(Br)ccc2[nH]1 (stereo not shown),mreB,"ATPase activity, inhibitor, absorbance",,,IC50,120 µM
CCOC(=O)C(CC)(CCCSCCOCCOCCNc1ccc([N+](=O)[O-])c2nonc12)NC(=O)c1ccc(C2CC2)c(Cc2ccc(F)cc2)n1 (racemic),Cnr2,"ligand displacement, radioligand",,cell membranes,Ki,0.073 µM
O=[As](O)(O)c1ccc(Cc2ccc([As](=O)(O)O)cc2)cc1,"Autotaxin (ENPP2, Homo sapiens, UniProt Q13822)","enzyme activity, inhibitor, absorbance",,pH 8,Ki,0.026 µM
CCOC(=O)[C@](CC)(CCC[S+]([O-])CCOCCOCCNC(=O)OC(C)(C)C)NC(=O)c1ccc(C2CC2)c(Cc2ccc(F)cc2)n1 (stereo partly shown),Cnr2,"cAMP, agonist",,,EC50,0.065 µM
C[C@]12CC[C@@H]3c4ccc(O)cc4CC[C@H]3[C@@H]1CC[C@@H]2O,"Protein disulfide-isomerase (P4HB, Homo sapiens, UniProt P07237)","binding, radioligand",,,Kd,1.5 µM
CCOC(=O)C(CC)(CCCSCCOCCOCCOCCOCCNC(=O)OC(C)(C)C)NC(=O)c1ccc(C2CC2)c(Cc2ccc(F)cc2)n1 (stereo not shown),Cnr2,"cAMP, agonist",,,EC50,0.031 µM
CC(C)C[C@H]1C(=O)N2CCC[C@H]2[C@]2(O)O[C@](NC(=O)[C@@H]3C=C4c5cccc6[nH]cc(c56)C[C@H]4N(C)C3)(C(C)C)C(=O)N12,"Solute carrier organic anion transporter family member 1B3 (SLCO1B3, Homo sapiens, UniProt Q9NPD5)","transporter uptake, inhibitor, fluorescence",CHO,"30 min, pH 7.4",IC50,2.2 µM
